Results on 20 compounds are retold here after ChEMBL document CHEMBL4477254, “Synthesis and biological evaluation of some novel triazole hybrids of curcumin mimics and their selective anticancer activity against breast and prostate cancer cell lines” (Bioorg Med Chem Lett, 2016).

The test system of assay [1] is MDA-MB-231. Briefly: Cytotoxicity against human MDA-MB-231 cells assessed as decrease in cell viability after 24 hrs by MTT assay. As to conditions: MDA-MB-231, 24 h. In kind it is functional, cell-based. An outline of the steps: (§1)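 Cell viability by MTT after 24 h compound exposure; curcumin as standard. IC50 in µM from three independent experiments, expressed as mean ± SE.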

Assay [2] has as its system DU-145. The assay can be described thus: Cytotoxicity against human DU145 cells assessed as decrease in cell viability after 24 hrs by MTT assay. The format is functional, cell-based. As to conditions: DU-145, 24 h. An outline of the steps:
as §1
On the technique in general: Tetrazolium assays rely on reduction of a dye to a coloured formazan, in cell work by metabolically active cells.

Assay [3] concerns PC-3. Briefly: Potency index, ratio of curcumin IC50 to compound IC50 in human PC3 cells. In kind it is functional. The method in brief: (§2)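 IC50 came from an MTT viability assay after 24 h compound exposure, with curcumin run as the standard. Values are mean ± SE of three independent experiments. The index is the curcumin IC50 divided by the compound IC50 in the same cell line.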

For another assay, the system named is MCF7. The assay can be described thus: Cytotoxicity against human MCF7 cells assessed as decrease in cell viability after 24 hrs by MTT assay. The format is functional, cell-based. As to conditions: MCF7, 24 h. An outline of the steps: as §1
Assay [4] relates to PC-3. Briefly: Cytotoxicity against human PC3 cells assessed as decrease in cell viability after 24 hrs by MTT assay. In kind it is functional, cell-based. As to conditions: PC-3, 24 h. The method in brief: as §1
Assay [5] deals with 4T1. The assay can be described thus: Cytotoxicity against mouse 4T1 cells assessed as decrease in cell viability after 24 hrs by MTT assay. The format is functional, cell-based. As to conditions: 4T1, 24 h. An outline of the steps:
as §1

The test system of the next assay is HEK293. The assay can be described thus: Cytotoxicity against human HEK293 cells assessed as decrease in cell viability after 24 hrs by MTT assay. In kind it is cell-based. As to conditions: HEK293, 24 h. The method in brief:
as §1

The subject of assay [6] is MDA-MB-231. The assay can be described thus: Potency index, ratio of curcumin IC50 to compound IC50 in human MDA-MB-231 cells. The format is functional. An outline of the steps: as §2
In assay [7] the test system is 4T1. Briefly: Potency index, ratio of curcumin IC50 to compound IC50 in mouse 4T1 cells. The format is functional. The method in brief:
as §2

Assay [8] relates to DU-145. The assay can be described thus: Potency index, ratio of curcumin IC50 to compound IC50 in human DU145 cells. The format is functional. An outline of the steps:
as §2

As usually defined, the IC50 is the concentration that gives 50% inhibition.

Where only a bound is given, the exact number is not on record here.

Consider `COc1ccc(/C=C2\CN(C(=S)SCc3cn(Cc4ccccc4F)nn3)C/C(=C\c3ccc(OC)cc3)C2=O)cc1`, for which the IC50 with MDA-MB-231 [1] is greater than 100 µM; with DU-145 [2], 54.5 µM; with MCF7 it was 79.4 µM; in the assay on PC-3 [4], 31.5 µM; in the assay with 4T1 [5], 49.9 µM. Besides, the “Ratio IC50” value with PC-3 [3] is given as “<=5.7”.
In the case of `COC(=O)Nc1nc2cc(C(=O)c3cccs3)ccc2[nH]1` [NOCODAZOLE], the IC50 with MDA-MB-231 [1] turned out to be 1.1 µM; in the assay on DU-145 [2], 2.2 µM; in the assay with MCF7, 0.42 µM; in the assay with PC-3 [4] it was 2.5 µM; with 4T1 [5], 1.3 µM; with HEK293, 5.1 µM.
Consider `Cc1ccc(/C=C2\CN(C(=S)SCc3cn(Cc4cccc(Cl)c4)nn3)C/C(=C\c3ccc(C)cc3)C2=O)cc1`, for which the IC50 in the assay on MDA-MB-231 [1] was 83 µM; with DU-145 [2] it was greater than 80 µM; in the assay on MCF7 it was greater than 100 µM; in the assay with PC-3 [4], greater than 80 µM; in the assay with 4T1 [5], 53.4 µM.
With `Cc1ccc(/C=C2\CN(Cc3cn(Cc4ccc(F)cc4)nn3)C/C(=C\c3ccc(C)cc3)C2=O)cc1`, the IC50 with MDA-MB-231 [1] was found to be 26.8 µM; in the assay with DU-145 [2], 49.7 µM; in the assay on MCF7, 29 µM; in the assay on PC-3 [4], 65.6 µM; with 4T1 [5] it was 57.2 µM. The “Ratio IC50” value in the assay on MDA-MB-231 [6] is on record as “<=8.3”.
As for `COc1ccc(/C=C2\CN(Cc3cn(Cc4ccccc4Cl)nn3)C/C(=C\c3ccc(OC)cc3)C2=O)cc1`, the IC50 in the assay on MDA-MB-231 [1] is greater than 100 µM; in the assay on DU-145 [2] it was 17.8 µM; in the assay with MCF7 it was greater than 100 µM; with PC-3 [4], 36.3 µM; in the assay on 4T1 [5] it was 11.4 µM. In addition, the entries for the “Ratio IC50” value in the assay on PC-3 [3], in the assay on 4T1 [7] and in the assay with DU-145 [8] were “<=5.7”, “<=9.3” and no more than 9.5, respectively.
Turning to `Cc1ccc(/C=C2\CN(C(=S)SCc3cn(Cc4ccccc4F)nn3)C/C(=C\c3ccc(C)cc3)C2=O)cc1`, the IC50 is 91.5 µM in the assay with MDA-MB-231 [1]; 80 µM in the assay on DU-145 [2]; greater than 100 µM in the assay on MCF7; greater than 80 µM with PC-3 [4]; 28.4 µM with 4T1 [5]. Also, the “Ratio IC50” value in the assay with 4T1 [7] is “<=9.3”.
Turning to `COc1ccc(/C=C2\CN(Cc3cn(Cc4ccc(F)cc4)nn3)C/C(=C\c3ccc(OC)cc3)C2=O)cc1`, the IC50 is 70.7 µM in the assay with MDA-MB-231 [1]; 59.4 µM with DU-145 [2]; greater than 100 µM with MCF7; 67.5 µM with PC-3 [4]; 49.3 µM in the assay on 4T1 [5]. Besides, the “Ratio IC50” value in the assay with 4T1 [7] was “<=9.3”; in the assay on MDA-MB-231 [6], “<=8.3”.
As to `COc1ccc(/C=C2\CN(C(=S)SCc3cn(Cc4ccc(F)cc4)nn3)C/C(=C\c3ccc(OC)cc3)C2=O)cc1`, the IC50 was greater than 100 µM in the assay with MDA-MB-231 [1]; 74.6 µM in the assay with DU-145 [2]; greater than 100 µM with MCF7; 45.6 µM with PC-3 [4]; greater than 100 µM with 4T1 [5].
For the compound `COc1ccc(/C=C2\CN(Cc3cn(Cc4ccccc4F)nn3)C/C(=C\c3ccc(OC)cc3)C2=O)cc1`, the IC50 in the assay with MDA-MB-231 [1] is 67.2 µM; with DU-145 [2], 32.6 µM; in the assay with MCF7 it was no less than 100 µM; with PC-3 [4] it was 39.9 µM; in the assay on 4T1 [5], 39.4 µM; with HEK293, greater than 100 µM. Further, the figures for the “Ratio IC50” value with 4T1 [7], in the assay on MDA-MB-231 [6] and in the assay with DU-145 [8] were “<=9.3”, “<=8.3” and no more than 9.5, respectively.
As for `Cc1ccc(/C=C2\CN(C(=S)SCc3cn(Cc4ccccc4Cl)nn3)C/C(=C\c3ccc(C)cc3)C2=O)cc1`, the IC50 in the assay with MDA-MB-231 [1] is 93.2 µM; in the assay on DU-145 [2], greater than 80 µM; with MCF7, greater than 100 µM; with PC-3 [4], greater than 80 µM; in the assay on 4T1 [5], 49.3 µM. The “Ratio IC50” value in the assay on 4T1 [7] was “<=9.3”.
As for `COc1ccc(/C=C2\CN(C(=S)SCc3cn(Cc4ccccc4Cl)nn3)C/C(=C\c3ccc(OC)cc3)C2=O)cc1`, the IC50 with MDA-MB-231 [1] was greater than 100 µM; with DU-145 [2], greater than 80 µM; in the assay with MCF7 it was greater than 100 µM; in the assay with PC-3 [4], 60.1 µM; in the assay on 4T1 [5] it was greater than 100 µM.
For the compound `O=C1/C(=C/c2ccccc2F)CN(C(=S)SCc2cn(Cc3cccc(Cl)c3)nn2)C/C1=C\c1ccccc1F`, the IC50 was greater than 100 µM in the assay with MDA-MB-231 [1]; greater than 80 µM in the assay with DU-145 [2]; greater than 100 µM in the assay with MCF7; 80 µM in the assay on PC-3 [4]; greater than 100 µM in the assay with 4T1 [5].
In the case of `O=c1[nH]cc(F)c(=O)[nH]1` [FLUOROURACIL], the IC50 in the assay with MDA-MB-231 [1] stood at 19 µM; with DU-145 [2] it was 24.2 µM; in the assay with PC-3 [4], 13.3 µM; with 4T1 [5] it was 23 µM; in the assay with HEK293 it was 40 µM.
For the compound `O=C1/C(=C/c2ccccc2F)CN(C(=S)SCc2cn(Cc3ccc(F)cc3)nn2)C/C1=C\c1ccccc1F`, the IC50 in the assay on MDA-MB-231 [1] was 58.8 µM; with DU-145 [2], 35.7 µM; with MCF7, 56.9 µM; in the assay with PC-3 [4], greater than 80 µM; in the assay on 4T1 [5], 9.9 µM; in the assay on HEK293 it was 51.3 µM. For the same compound, the entries for the “Ratio IC50” value with 4T1 [7] and in the assay with MDA-MB-231 [6] were “<=9.3” and “<=8.3”, respectively.
`Cc1ccc(/C=C2\CN(C(=S)SCc3cn(Cc4ccc(F)cc4)nn3)C/C(=C\c3ccc(C)cc3)C2=O)cc1`: the IC50 was found to be 45.6 µM with MDA-MB-231 [1]; 38.8 µM with DU-145 [2]; 81.6 µM in the assay with MCF7; 45.5 µM with PC-3 [4]; 29.3 µM with 4T1 [5]. For the same compound, the “Ratio IC50” value was “<=9.3” with 4T1 [7], “<=8.3” in the assay with MDA-MB-231 [6] and no more than 9.5 with DU-145 [8].
As to `COc1ccc(/C=C2\CN(C(=S)SCc3cn(Cc4cccc(Cl)c4)nn3)C/C(=C\c3ccc(OC)cc3)C2=O)cc1`, the IC50 was 32 µM with MDA-MB-231 [1]; greater than 80 µM in the assay with DU-145 [2]; 32 µM in the assay on MCF7; greater than 80 µM with PC-3 [4]; 69.7 µM with 4T1 [5]; greater than 100 µM with HEK293. In addition, the “Ratio IC50” value with MDA-MB-231 [6] is “<=8.3”.
On to `COc1cccc2c1C(=O)c1c(O)c3c(c(O)c1C2=O)C[C@@](O)(C(=O)CO)C[C@@H]3O[C@H]1C[C@H](N)[C@H](O)[C@H](C)O1` [DOXORUBICIN], for which the IC50 in the assay with MDA-MB-231 [1] is 1.6 µM; with DU-145 [2], 1.6 µM; in the assay on 4T1 [5] it was 0.99 µM; in the assay with HEK293 it was 7.2 µM.
`O=C1/C(=C/c2ccccc2F)CN(C(=S)SCc2cn(Cc3ccccc3F)nn2)C/C1=C\c1ccccc1F`: the IC50 in the assay with MDA-MB-231 [1] was 57.6 µM; in the assay with DU-145 [2] it was greater than 80 µM; with MCF7 it was 51.6 µM; with PC-3 [4], greater than 80 µM; in the assay on 4T1 [5], 30.7 µM. Moreover, the “Ratio IC50” value in the assay with 4T1 [7] is “<=9.3”; with MDA-MB-231 [6] it was “<=8.3”.
`COc1ccc(/C=C2\CN(Cc3cn(Cc4cccc(Cl)c4)nn3)C/C(=C\c3ccc(OC)cc3)C2=O)cc1`: the IC50 is 98 µM with MDA-MB-231 [1]; 15.4 µM with DU-145 [2]; 99 µM in the assay with MCF7; 32.5 µM with PC-3 [4]; 56.6 µM in the assay with 4T1 [5]; greater than 100 µM in the assay on HEK293. Also, the entries for the “Ratio IC50” value in the assay on PC-3 [3] and in the assay with DU-145 [8] were “<=5.7” and no more than 9.5, respectively.
As to `O=C1/C(=C/c2ccccc2F)CN(C(=S)SCc2cn(Cc3ccccc3Cl)nn2)C/C1=C\c1ccccc1F`, the concentration for half-maximal inhibition (IC50) in the assay on MDA-MB-231 [1] is 100 µM; in the assay on DU-145 [2] it was 46.3 µM; in the assay with MCF7, 78.7 µM; in the assay on PC-3 [4], greater than 80 µM; in the assay on 4T1 [5], 43.6 µM. Besides, in the assay on 4T1 [7], the “Ratio IC50” value was “<=9.3”.
